Assay [1] has as its system F9. As to the kind of experiment: Ability to displace [3H]all-trans-retinoic acid from F9 embryonal carcinoma cells, was assessed in a F9 laminin release assay. Type of assay: functional. The following applies: Mus musculus, F9, 96 h; read-out: ED50 (the source's name).
Assay [2] is filed under the species Oryctolagus cuniculus. As to the kind of experiment: Percentage inhibition of cholesterol-3-sulfate activity rabbit at 10 nM. Type of assay: functional. The arrangement: scale not given: the % may be the effect or the level left. The gist of the method: (§1)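 Rabbit tracheal epithelial cells in supplemented Ham's F12, given retinoid (0.1 or 10 nM) in Me₂SO from day 5 for 5 days. Cells were labeled 22 h with 25 μCi/mL Na₂³⁵SO₄, trypsinized, and extracted with CHCl₃/MeOH. Inhibition of ³⁵SO₄ incorporation into cholesterol 3-sulfate was measured relative to control.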

In assay [3] the target is Cellular retinoic acid-binding protein 1 (Gallus gallus) (UniProt P40220). As to the kind of experiment: Concentration of compound required to inhibit binding of 2.5 uM [3H]all-trans-retinoic acid by 50% in chick. The gist of the method: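 Chick embryo skin CRABP (12–13-day), with albumin removed on Affi-Gel Blue. Eluates (1 mg protein/0.4 mL) were incubated with saturable [³H]-all-trans-retinoic acid ± 1-, 5-, 10- or 25-fold molar excess of unlabeled retinoid. Free ligand was removed with dextran-coated charcoal, followed by filtration and counting of bound radioactivity. Nonspecific binding was defined with 25-fold excess of retinoic acid. ID50 from semilog plots.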
Chain of Cellular retinoic acid-binding protein 1 (Gallus gallus) (P40220 whole entry): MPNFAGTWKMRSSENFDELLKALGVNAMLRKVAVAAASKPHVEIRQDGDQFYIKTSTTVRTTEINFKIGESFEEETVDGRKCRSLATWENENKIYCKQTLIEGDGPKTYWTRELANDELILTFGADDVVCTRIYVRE

Assay [4] is filed under the species Oryctolagus cuniculus. As to the kind of experiment: Percentage inhibition of cholesterol-3-sulfate activity in rabbit at 0.1 nM. Type of assay: functional. Put shortly: as §1
Assay [5] is filed under the species Oryctolagus cuniculus. As to the kind of experiment: Percentage inhibition of Transglutaminase activity in rabbit at 0.1 nM. Also on record: scale not given: the % may be the effect or the level left. Put shortly:
(§2)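 Rabbit tracheal epithelial cells on fibronectin/BSA/vitrogen-coated dishes in supplemented Ham's F12, treated with retinoid in Me₂SO from day 5 for 5 days. Cells were sonicated in PBS with 10 mM dithiothreitol, and transglutaminase activity was measured as [³H]putrescine incorporation into casein, in triplicate.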

Assay [6] is filed under the species Oryctolagus cuniculus. As to the kind of experiment: Percentage inhibition of Transglutaminase activity in rabbit at 10 nM. The gist of the method: as §2
Assay [7] concerns F9. As to the kind of experiment: Ability to displace 3 uM retinoid and [3H]all-trans-retinoic acid in F9 embryonal carcinoma cells using F9 Plasminogen Activator releasing assay. To be noted: Mus musculus, F9, 4 days; read-out: ED50 (the source's name). Type of assay: functional.
The nature of assay [8]: Inhibitory dose against tracheal organ culture reversal of keratinization. Type of assay: functional. The following applies: Cricetulus griseus, Trachea; read-out: ID50 (the source's name). The gist of the method: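 Retinoid-deficient hamster tracheas in organ culture, scored for reversal of keratinization. At least six cultures per retinoid concentration; ID50 by polynomial interpolation.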

Assay [9] is filed under the species Oryctolagus cuniculus. As to the kind of experiment: cross-linked envelope inhibition assay was performed at 10 nM compound concentration. Type of assay: functional. Also on record: scale not given: the % may be the effect or the level left. Put shortly: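 Rabbit tracheal epithelial cells exposed to 1 × 10⁻⁸ M retinoid from day 6 of culture. Cross-linked envelope formation was determined on day 12, in triplicate.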

Assay [10] addresses Ornithine decarboxylase (Mus musculus) (UniProt P00860). As to the kind of experiment: Inhibitory effect of compound on the induction of ornithine decarboxylase in CD-1 mouse.
Assay [11] in a line: (§3) Inhibition of binding of [3H]all-trans-retinoic acid to cellular retinoic acid binding protein at 3 uM compound concentration, in rat. The arrangement: scale not given: the % may be the effect or the level left. Put shortly:
(§4)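 CRABP partially purified from rat testis. Competition of 3 μM retinoid with [³H]-all-trans-retinoic acid, bound ligand separated by Sephadex G-25 gel filtration on 2-mL columns. Triplicate measurements.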

The nature of assay [12]: as §3. Type of assay: functional. The arrangement: scale not given: the % may be the effect or the level left. The gist of the method:
as §4

Assay [13] deals with Cellular retinoic acid-binding protein 1 (Gallus gallus) (UniProt P40220).

Molecules are shown by their SMILES.

Chain of Ornithine decarboxylase (Mus musculus) (P00860 whole entry, looked up): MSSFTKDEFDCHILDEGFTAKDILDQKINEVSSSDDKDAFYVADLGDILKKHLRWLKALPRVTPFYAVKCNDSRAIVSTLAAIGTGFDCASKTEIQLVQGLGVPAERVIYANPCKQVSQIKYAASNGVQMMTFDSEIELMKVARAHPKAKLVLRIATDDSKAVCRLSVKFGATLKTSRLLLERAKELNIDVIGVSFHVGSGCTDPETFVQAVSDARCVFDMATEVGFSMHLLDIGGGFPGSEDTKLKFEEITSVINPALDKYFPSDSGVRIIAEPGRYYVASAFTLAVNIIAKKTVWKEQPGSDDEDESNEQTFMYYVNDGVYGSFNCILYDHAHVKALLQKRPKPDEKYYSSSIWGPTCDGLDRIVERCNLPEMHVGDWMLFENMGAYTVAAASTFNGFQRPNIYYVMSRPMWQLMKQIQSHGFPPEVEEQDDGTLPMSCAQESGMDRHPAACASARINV

Regarding `CC1(C)CCC(C)(C)c2cc3cc(-c4ccc(C(=O)O)cc4)ccc3cc21`, the EC50 in the assay with F9 [1] is 0.2 nM; in the assay with F9 [7], 0.3 nM. For the same molecule, the Control is 2% in the assay listed under Oryctolagus cuniculus [2], 12% in the assay filed under Oryctolagus cuniculus [5] and <1% in the assay listed under Oryctolagus cuniculus [9]. The ID50 in assay [3] came to 800 nM; in assay [10], 0.07 nM. Further, in the assay filed under Oryctolagus cuniculus [4], the “Cholesterol sulfate synthesis (% of control)” value is on record as 13%. In the assay filed under Oryctolagus cuniculus [6], this molecule had a Transglutaminase activity (% of control) of 14%. For the same molecule, the IC50 in assay [8] turned out to be 0.01 nM.
Consider `C/C(=C(/C)c1ccc2c(c1)C(C)(C)CCC2(C)C)c1ccc(C(=O)O)cc1`, for which the results for the EC50 in the assay on F9 [1] and with F9 [7] were > 100 nM and > 10 nM, respectively. Further, the Control in the assay filed under Oryctolagus cuniculus [2] turned out to be 33%; in the assay listed under Oryctolagus cuniculus [9] it was 100%. The values for the ID50 in assay [3] and in assay [10] were 1000 nM and 142 nM, respectively. Besides, in the assay listed under Oryctolagus cuniculus [4], the “Cholesterol sulfate synthesis (% of control)” value was determined as 73%. For the same molecule, the Transglutaminase activity (% of control) in the assay listed under Oryctolagus cuniculus [6] is 68%. Moreover, the IC50 in [8] is > 10 nM.
As to `C/C(=C\c1ccc2c(c1)C(C)(C)CCC2(C)C)c1ccc(C(=O)O)cc1`, the EC50 in the assay on F9 [1] turned out to be 1.5 nM; in the assay on F9 [7], 0.7 nM. For the same molecule, the Control in the assay filed under Oryctolagus cuniculus [2] worked out at 1%; in the assay filed under Oryctolagus cuniculus [5] it was 10%; in [11], 27%; in the assay listed under Oryctolagus cuniculus [9] it was 0%. The ID50 was 1000 nM in assay [3] and 0.03 nM in [10]. Moreover, the “Cholesterol sulfate synthesis (% of control)” value in the assay filed under Oryctolagus cuniculus [4] turned out to be 2%. Besides, the Transglutaminase activity (% of control) in the assay listed under Oryctolagus cuniculus [6] came out at 5%. The IC50 in assay [8] came to 0.007 nM.
As for `Cc1cc2c(cc1-c1ccc3cc(C(=O)O)ccc3c1)C(C)(C)CCC2(C)C`, the EC50 is > 100 nM in the assay on F9 [1] and 0.5 nM in the assay with F9 [7]. The values for the Control in the assay listed under Oryctolagus cuniculus [2], in the assay listed under Oryctolagus cuniculus [5] and in the assay listed under Oryctolagus cuniculus [9] were 2%, 37% and <1%, respectively. Also, the figures for the ID50 in assay [3] and in [10] were 4800 nM and 0.4 nM, respectively. Besides, in the assay filed under Oryctolagus cuniculus [4], the “Cholesterol sulfate synthesis (% of control)” value is recorded as 12%. The same molecule displayed a Transglutaminase activity (% of control) in the assay filed under Oryctolagus cuniculus [6] of 11%. For the same molecule, the IC50 in assay [8] came out at 0.02 nM.
Regarding `CC1(C)CCC(C)(C)c2cc(-c3ccc4cc(C(=O)O)ccc4c3)ccc21`, the values for the EC50 with F9 [1] and with F9 [7] were 31 nM and 1 nM, respectively. Besides, the Control was 2% in the assay listed under Oryctolagus cuniculus [2], 91% in [11] and <1% in the assay filed under Oryctolagus cuniculus [9]. The ID50 in assay [3] worked out at 1600 nM; in assay [10] it was 2.2 nM. Further, the “Cholesterol sulfate synthesis (% of control)” value in the assay filed under Oryctolagus cuniculus [4] is on record as 15%. Besides, in the assay listed under Oryctolagus cuniculus [6], the Transglutaminase activity (% of control) worked out at 9%. Besides, the IC50 in assay [8] came to 0.003 nM.
Consider `CC1(C)CCC(C)(C)c2cc(C3C[C@H]3c3ccc(C(=O)O)cc3)ccc21` (stereo not given in full), for which the EC50 with F9 [1] was 90 nM; in the assay with F9 [7], 2 nM. Moreover, the Control in the assay listed under Oryctolagus cuniculus [2] was 2%; in the assay listed under Oryctolagus cuniculus [5], 130%; in the assay filed under Oryctolagus cuniculus [9], <1%. Besides, the ID50 was 4800 nM in assay [3] and 3.2 nM in [10]. The “Cholesterol sulfate synthesis (% of control)” value in the assay listed under Oryctolagus cuniculus [4] amounted to 73%. For the same molecule, in the assay listed under Oryctolagus cuniculus [6], the Transglutaminase activity (% of control) was determined as 23%. In [8], the IC50 was > 0.1 nM.
Take `C/C(=C\c1ccc(C(=O)O)cc1)c1ccc2c(c1)C(C)(C)CCC2(C)C`: the EC50 in the assay on F9 [1] is 1.5 nM; in the assay with F9 [7] it was 0.08 nM. Besides, the Control in the assay filed under Oryctolagus cuniculus [2] is 1%; in assay [11] it was 100%; in the assay filed under Oryctolagus cuniculus [9], <1%. For the same molecule, the values for the ID50 in assay [3] and in assay [10] were 800 nM and 0.03 nM, respectively. In the assay listed under Oryctolagus cuniculus [4], the “Cholesterol sulfate synthesis (% of control)” value is reported as 6%. Moreover, the Transglutaminase activity (% of control) in the assay filed under Oryctolagus cuniculus [6] worked out at 1%. In addition, the IC50 in assay [8] amounted to 0.002 nM.
For the molecule `CC1=C(/C=C/C(C)=C/C=C/C(C)=C/C(=O)O)C(C)(C)CCC1` [TRETINOIN], the Control in assay [12] is on record as 91%; in the assay filed under Oryctolagus cuniculus [2], 5%; in the assay listed under Oryctolagus cuniculus [9], <1%. In addition, the results for the EC50 in the assay with F9 [1] and in the assay with F9 [7] were 1.5 nM and 0.1 nM, respectively. The ID50 in assay [13] worked out at 1000 nM; in [10], 0.04 nM. The “Cholesterol sulfate synthesis (% of control)” value in the assay listed under Oryctolagus cuniculus [4] is given as 100%. The molecule further had a Transglutaminase activity (% of control) in the assay filed under Oryctolagus cuniculus [6] of 15%. Besides, the IC50 in assay [8] was 0.01 nM.
Consider `Cc1c(-c2ccc3c(c2)C(C)(C)CCC3(C)C)ccc2cc(C(=O)O)ccc12`, for which the EC50 was > 5000 nM with F9 [1] and 3 nM in the assay with F9 [7]. The Control in the assay listed under Oryctolagus cuniculus [2] is 14%; in the assay listed under Oryctolagus cuniculus [5], 114%; in the assay listed under Oryctolagus cuniculus [9] it was 5%. Also, the figures for the ID50 in assay [3] and in assay [10] were 15000 nM and 66 nM, respectively. For the same molecule, the “Cholesterol sulfate synthesis (% of control)” value in the assay filed under Oryctolagus cuniculus [4] is recorded as 187%. In addition, the Transglutaminase activity (% of control) in the assay filed under Oryctolagus cuniculus [6] worked out at 47%. Besides, the IC50 in assay [8] is 0.08 nM.

Source of the values: ChEMBL document CHEMBL1124521, “Effect of structural modifications in the C7-C11 region of the retinoid skeleton on biological activity in a series of aromatic retinoids” (1989).
